Laboratory results: PMC9061098 (RSC Advances, 2019)
Peptide text beside a SMILES is read from it.

What was measured:
Experiment in all cases: MIC/MBC microdilution assay
[1] = tested on: E. coli ATCC 43827; type: cell-based, Escherichia coli; settings: n = 2; for Antibacterial activity, MIC: microdilution, 24 h at 37 °C, absorbance 620 nm; for Antibacterial activity, MBC: plated on MHA, overnight 37 °C
In short: (§1)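 Broth microdilution: 90 µL peptide (200, 100, 50, 25, 12.5 and 6.2 µg mL-1 as added) plus 10 µL inoculum (5 × 10^6 CFU mL-1 as added). Incubation 24 h at 37 °C; growth read as absorbance at 620 nm. For MBC, wells with no visible growth were loop-sampled, spread on MHA and incubated overnight at 37 °C. Run twice (n = 2).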

[2] = tested on: E. faecalis ATCC 29212; type: cell-based, Enterococcus faecalis; settings: n = 2; for Antibacterial activity, MIC: microdilution, 24 h at 37 °C, absorbance 620 nm; for Antibacterial activity, MBC: plated on MHA, overnight 37 °C
In short: as §1

[3] = tested on: P. aeruginosa ATCC 27853; type: cell-based, Pseudomonas aeruginosa; settings: n = 2; for Antibacterial activity, MIC: microdilution, 24 h at 37 °C, absorbance 620 nm; for Antibacterial activity, MBC: plated on MHA, overnight 37 °C
In short: as §1

[4] = tested on: S. aureus ATCC 25923; type: cell-based, Staphylococcus aureus; settings: n = 2; for Antibacterial activity, MIC: microdilution, 24 h at 37 °C, absorbance 620 nm; for Antibacterial activity, MBC: plated on MHA, overnight 37 °C
In short: as §1

[5] = tested on: E. coli ATCC 11775; type: cell-based, Escherichia coli; settings: n = 2
In short: as §1

[6] = tested on: E. coli ATCC 25922; type: cell-based, Escherichia coli; settings: n = 2
In short: as §1

[7] = microdilution, 24 h at 37 °C, absorbance 620 nm

Antibacterial activity, MIC [1] [µM] | Antibacterial activity, MIC [2] [µM] | Antibacterial activity, MIC [3] [µM] | Antibacterial activity, MIC [4] [µM] | Antibacterial activity, MIC [5, 7] [µM] | Antibacterial activity, MIC [6, 7] [µM] | SMILES | Antibacterial activity, MBC [1] [µM] | Antibacterial activity, MBC [2] [µM] | Antibacterial activity, MBC [3] [µM] | Antibacterial activity, MBC [4] [µM] | Antibacterial activity, MBC ([5]; plated on MHA, overnight 37 °C) [µM] | Antibacterial activity, MBC ([6]; plated on MHA, overnight 37 °C) [µM]
102 | > 203 | 203 | 203 |  |  | N=C(N)NCCC[C@H](NC(=O)[C@H](Cc1c[nH]c2ccccc12)NC(=O)[C@H](CCC(N)=O)NC(=O)[C@H](Cc1c[nH]c2ccccc12)NC(=O)[C@H](CCCNC(=N)N)NC(=O)[C@@H](N)CCCNC(=N)N)C(N)=O [LfcinB (20–25)] (H-RRWQWR-NH2) | 203 | > 203 | > 203 | > 203 |  | 
65 | > 130 | > 130 | 130 |  |  | CSCC[C@H](NC(=O)[C@H](CCCNC(=N)N)NC(=O)[C@H](Cc1c[nH]c2ccccc12)NC(=O)[C@H](CCC(N)=O)NC(=O)[C@H](Cc1c[nH]c2ccccc12)NC(=O)[C@H](CCCNC(=N)N)NC(=O)[C@@H](N)CCCNC(=N)N)C(=O)N[C@@H](CCCCN)C(=O)N[C@@H](CCCCN)C(=O)N[C@@H](CC(C)C)C(=O)NCC(N)=O [LfcinB (20–30)] (H-RRWQWRMKKLG-NH2) | 130 | > 130 | > 130 | > 130 |  | 
17 | 67 | 67 | 135 | 17 | 17 | N=C(N)NCCC[C@H](NC(=O)[C@H](Cc1c[nH]c2ccccc12)NC(=O)[C@H](CCC(N)=O)NC(=O)[C@H](Cc1c[nH]c2ccccc12)NC(=O)[C@H](CCCNC(=N)N)NC(=O)[C@H](Cc1c[nH]c2ccccc12)NC(=O)[C@H](CCC(N)=O)NC(=O)[C@H](Cc1c[nH]c2ccccc12)NC(=O)[C@@H](N)CCCNC(=N)N)C(N)=O [LfcinB (21–25)Pal] (H-RWQWRWQWR-NH2) | 67 | 67 | 135 | > 135 | 17 | 34

SMILES | Antibacterial activity, MIC [1] [µM] | Antibacterial activity, MIC [2] [µM] | Antibacterial activity, MIC [3] [µM] | Antibacterial activity, MIC [4] [µM] | Antibacterial activity, MIC [5, 7] [µM] | Antibacterial activity, MIC [6, 7] [µM] | Antibacterial activity, MBC [1] [µM] | Antibacterial activity, MBC [2] [µM] | Antibacterial activity, MBC [3] [µM] | Antibacterial activity, MBC [4] [µM] | Antibacterial activity, MBC ([5]; plated on MHA, overnight 37 °C) [µM] | Antibacterial activity, MBC ([6]; plated on MHA, overnight 37 °C) [µM]
CSCC[C@H](NC(=O)[C@H](CCCNC(=N)N)NC(=O)[C@H](Cc1c[nH]c2ccccc12)NC(=O)[C@H](CCC(N)=O)NC(=O)[C@H](Cc1c[nH]c2ccccc12)NC(=O)[C@H](CCCNC(=N)N)NC(=O)[C@H](CCCNC(=N)N)NC(=O)[C@H](C)NC(=O)[C@H](CCCCN)NC(=O)[C@@H](N)Cc1ccccc1)C(=O)N[C@@H](CCCCN)C(=O)N[C@@H](CCCCN)C(=O)N[C@@H](CC(C)C)C(=O)NCC(=O)N[C@@H](C)C(N)=O [[Ala^19]-LfcinB (17–31)] | 102 | > 102 | 102 | > 102 |  |  | > 102 | > 102 | > 102 | > 102 |  | 
